Sampled rows, rich in hits. Any-hit rate of the full collection: about 2.2%.
bCat nuc transl = modulators of beta-catenin nuclear translocation, primary screen, imaging, HeLa cells, immunofluorescence, high-content. nuclear translocation activity, % at 5 µM. AID 1665, 2009. 190,000 tested, 0.3% active;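 active = nuclear translocation activity above 50% at 5 µM, with a well cell count of 50 or more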;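 also: per-cell ratio of nuclear to cytoplasmic median beta-catenin stain intensity; plate controls were DMSO negative control for no effect and GSK-3 inhibitor IX positive control for full effect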
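assay system = human HeLa cells, endogenous beta-catenin | times = compound treatment 24 h, 37°C, 5% CO2 | detection = Anti-beta-catenin immunofluorescence on PFA-fixed, Triton-permeabilized cells, DAPI nuclei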
IEC-6 tox = cytotoxicity in IEC-6 intestinal epithelial cells, primary screen, cytotoxicity control for KLF5 inhibitor project, cell-based, luminescence; IEC-6 cytotoxicity, luminescence viability; 290,000 tested, 0.78% active; inhibition, % at 5 µM;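 also: 0% = plate median of test compound wells and 100% = cytotoxic reference compound wells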
Ba/F3 V617F tox = reduced viability of JAK2V617F-dependent Ba/F3 cells, primary screen, JAK2V617F inhibitor project, cell-based, Ba/F3 EpoR-JAK2V617F, luminescence; ATP luminescence; inhibition, % at 5.6 µM; 220,000 tested, 1.1% active;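 active = inhibition above the campaign mean plus 3 SD over all tested compounds, cut at about 24% in these data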;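 also: cytokine-independent growth of Ba/F3 cells driven by EpoR plus mutant JAK2; 0% = DMSO-treated cells and 100% = JAK inhibitor I control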
MT stabilize HCS = microtubule stabilizers in HeLa cells, primary screen, imaging, high-content imaging; HeLa tubulin immunostaining HCS, 24 h; share of cells brighter than vehicle mean+2SD; % tubulin-high responders, % at 10 µM; 200,000 tested, 0.83% active; AID 2205, 2009;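 active = plate Z-score above 3 for both tubulin-high and condensed-nucleus cell shares, with cell loss under 80%, at 10 µM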;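 also: anti alpha tubulin signal scored within the nucleus-defined area of each cell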
BaF3 parental = parental Ba/F3 cell viability inhibition, counter-screen for JAK2V617F inhibitor project, murine pro-B, CellTiter-Glo luminescence; CellTiter-Glo ATP luminescence; 220,000 tested, 1.1% active; inhibition, % at 5.6 µM;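 active = inhibition above a per-campaign cutoff, the mean inhibition of all tested compounds plus 3 SD, cut at about 27% in these data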;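 also: 0% = DMSO wells and 100% = JAK Inhibitor I control wells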
APP 5UTR inh = inhibitors of APP translation via 5'UTR reporter, primary screen, APP 5'UTR luciferase, SH-SY5Y cells; 190,000 tested, 0.82% active; SH-SY5Y APP 5'UTR-luciferase reporter, luminescence; inhibition, % at 2 µM; AID 1285, 2008;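 active = inhibition above a set limit, derived from the sample mean plus 3 SD, cut at about 45% in these data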
IEC-6 tox confirm = cytotoxic compounds in IEC-6 epithelial cells, confirmation, cytotoxicity control, cell-based, luminescence. shares compounds with IEC-6 tox. IEC-6 rat intestinal epithelial viability. inhibition, % at 5 µM. 1,900 tested, 63% active;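 also: 0% = vehicle and 100% = reference cytotoxic drug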
Starred values were filed as active, the others as inactive; x = no result given. Rule as the data show it, unless noted: active = inhibition above about 22%; inactive = the rest.

SMILES | bCat nuc transl | IEC-6 tox | Ba/F3 V617F tox | MT stabilize HCS | BaF3 parental | APP 5UTR inh | IEC-6 tox confirm
Cc1ccccc1OCCOC(=O)c1c(-c2ccccc2)noc1C | x | 54* | x | x | x | x | 28*
Cc1ccc(C)c(NC(=O)Cn2nnc(C(=O)NCc3ccco3)c2N)c1 | x | 24* | x | x | x | x | 18
CCn1c2ccccc2c2cc(NC(=O)c3ccc(Br)o3)ccc21 | x | 4 | -5 | 2 | 0 | x | x
N#Cc1cc(Sc2ccccn2)c(Sc2ccccn2)cc1C#N | 0 | 2 | -2 | 5 | 0 | 5 | x
Cc1ccc(Nc2cc(C)nc3ncnn23)cc1 | x | 1 | x | x | x | x | x
CC(/C=N/NC(=O)c1n[nH]c2c1CCC2)=C\c1ccccc1 | 215* | 86* | 83* | 11 | 80* | 94* | 62*
COc1ccc(C(=O)CSc2ccc(-c3ccccc3)nn2)cc1 | -2 | 1 | 5 | 5 | 7 | -8 | x
Cc1nnc(NC(=O)c2nc(S(=O)(=O)Cc3ccccc3C)ncc2Cl)s1 | x | 69* | x | x | x | x | 17
O=C(Cn1ncc(Cl)c(Cl)c1=O)N1CCc2ccccc21 | -2 | 41* | 6 | 2 | -7 | 95* | 21
O=C(Nc1ncc(Cc2ccccc2)s1)c1cccs1 | -10 | 3 | 1 | 2 | 12 | -194 | x
O=C(O)C[C@@H]1C(=O)O[C@@H]2C(COC(=O)c3cc(O)c(O)c(O)c3)O[C@@H](OC(=O)c3cc(O)c(O)c(O)c3)[C@@H](OC(=O)c3cc(O)c(O)c4c3[C@H]1[C@H](O)C(=O)O4)[C@H]2OC(=O)c1cc(O)c(O)c(O)c1 (some centres undefined) | 2 | x | x | x | x | x | x
Cc1nc(NC2=NCN(Cc3ccccc3)CN2)nc2ccccc12 | 0 | x | x | x | x | x | x
CCC(C)(C)n1nnnc1CN1CCC(c2nc3ccc(C)cc3[nH]2)CC1 | -1 | 11 | -4 | 1 | 3 | -1 | x
Cc1cccc(C(=O)N[C@H](C(=O)NCCc2ccc(Cl)cc2)C(C)C)c1 | x | -6 | x | x | x | x | x
COc1ccc(-n2nc(C(=O)NCC(=O)NCc3ccc(F)cc3)c3ccccc3c2=O)cc1OC | x | 4 | x | x | x | x | x
CCOC(=O)C1CCN(C(=O)CCc2c(C)nc3cc(-c4ccccc4)nn3c2C)CC1 | 0 | -4 | -4 | 3 | 4 | 23 | x
CCOc1ccccc1OCC(=O)N/N=C(\C)Cc1ccc(OC)cc1 | 4 | 70* | 72* | 15* | 73* | 92* | -17
COc1ccc(CN2C(=O)C(=O)N(CC(N)=O)C2=O)cc1 | -2 | 0 | 4 | 4 | 8 | 1 | x
CC(C)(C)c1ccc(S(=O)(=O)/N=C2\C=C(NS(=O)(=O)c3ccccc3)C(=O)c3ccccc32)cc1 | x | -6 | x | x | x | x | x
Cc1cc(C(=O)CSc2cccc[n+]2[O-])c(C)n1-c1ccc(OC(F)F)cc1 | 0 | 27* | 4 | x | -2 | x | -1
Clc1ccc(-c2nnc3sc(-c4ccc(Br)o4)nn23)c(Cl)c1 | 3 | 6 | 4 | 2 | 2 | -6 | x
Cc1cc(C)c(C(=O)CSc2nc3ccccc3c(=O)[nH]2)cc1C | 3 | 71* | -2 | 2 | 7 | 4 | 52*
Cc1nnc(N/N=C/c2ccccc2O)n1N | 0 | 102* | 4 | 7 | 0 | 14 | 4
Cc1nc(Nc2ccccc2)sc1C(=O)c1ccccc1 | -3 | -4 | -3 | x | -3 | x | x
O=C(OC1CCCCC1)c1ccc(NC(=O)c2ccco2)cc1 | 0 | 32* | -1 | 2 | 4 | -51 | 23*
SMILES | bCat nuc transl | IEC-6 tox | Ba/F3 V617F tox | MT stabilize HCS | BaF3 parental | APP 5UTR inh | IEC-6 tox confirm
CCC(=O)NC(c1cccs1)c1cc([N+](=O)[O-])c2cccnc2c1O (centres undefined) | x | 3 | -3 | 2 | 7 | x | x
CC1(C)CC(N2CCCCC2)=CC(=[N+]2CCCCC2)C1 | 1 | 23* | 84* | 5 | 68* | 8 | 25*
CCOc1ccc(S(=O)(=O)N2CCC(C(=O)NC3CCCCC3)CC2)cc1 | x | 3 | x | x | x | x | x
O=C(N/N=C(\c1ccccc1)c1cccnc1)c1cccc(F)c1 | x | 100* | x | x | x | x | 80*
Cc1cc2nc(C3CCN(Cc4nnnn4Cc4ccccc4)CC3)[nH]c2cc1C | 0 | 72* | 72* | 2 | 68* | 40 | 52*
CCO[C@@H]1OC(C(=O)Nc2ccccc2)=C[C@H](c2coc3ccccc3c2=O)[C@H]1CCCO | -2 | 25* | 6 | 1 | -4 | 4 | 5
COC(=O)c1[nH]c2c(c1C)C(=O)CC(c1ccc(C)cc1)C2 (centres undefined) | 2 | 5 | 1 | 3 | 4 | 14 | x
CCOc1ccc(N(CC(=O)Nc2ccccc2OCC)S(=O)(=O)c2c(C)noc2C)cc1 | x | 90* | x | x | x | x | 54*
O=C(NCCc1ccccc1Cl)c1cc(COc2ccc(F)cc2F)on1 | x | -2 | x | x | x | x | x
COC(=O)c1cccc(NS(=O)(=O)c2ccc(OC)c(OC)c2)c1C | -15 | 5 | 7 | 1 | 16 | 23 | x
Cn1c2c(c(=O)n(C)c1=O)C(C(F)(F)F)(C(F)(F)F)N=C(c1ccc(Cl)cc1)N2 | 2 | 37* | 95* | 1 | 86* | 51* | 92*
CCN1CCS/C1=C/C=C/C1=[N+](CC)CCS1 | -1 | 27* | 99* | 4 | 81* | -14 | 30*
Cc1c(Cc2ccccc2)sc(/N=C/c2c(O)ccc3ccccc23)c1C(N)=O | 0 | 1 | -1 | 3 | 2 | -6 | x
O=C(Oc1ccc(Br)cc1C(=S)N1CCCC1)c1ccccc1Cl | 0 | 3 | 1 | 1 | 7 | -8 | x
CCN(CC)S(=O)(=O)c1ccc(C(=O)OCCN2C(=O)c3cccc4c(N5CCOCC5)ccc(c34)C2=O)cc1 | -1 | 7 | 0 | 3 | 4 | -8 | x
COc1cc(C(=O)Nc2ccc3c(c2)ncn3C)cc(OC)c1OC | x | 55* | x | x | x | x | 34*
COCCCNC(=S)Nc1cc2oc3ccccc3c2cc1OC | x | 34* | x | x | x | x | 22*
CCN1CCS/C1=C\C=C\C1=[N+](CC)CCS1 | -2 | 37* | 101* | 3 | 90* | -3 | 31*
O=C(N/N=C/c1ccc(O)cc1)c1[nH]c2ccc(Br)cc2c1-c1ccccc1 | 40 | 83* | 75* | 15 | 71* | 94* | 65*
O=C1/C(=C/c2ccccn2)COc2ccccc21 | -4 | -8 | -4 | 3 | -3 | 5 | x
CCOC(=O)C1CCN(S(=O)(=O)c2c(Cl)ccc3nonc23)CC1 | x | 100* | x | x | x | x | 41*
CC(=O)N1CCN(c2ccc(NC(=O)c3ccccc3Cl)cc2)CC1 | x | 1 | x | x | x | x | x

Screening data (PubChem)
